Common to all, as to format: cell-based
Assay [1] deals with T1, Integrin alpha-4/beta-7 (Mus musculus) (UniProt Q00651+P26011). Description: Inhibition of alpha4beta7 assessed as inhibition of Mn(2+)-activated adhesion of mouse TK-1 T cells to mouse MAdCAM-1 at 100 uM incubated for 1 hr by cell adhesion assay. Summed up:
(§1)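 TK-1 cells (mouse AKR/Cum α4β7+/α4β1− CD8 T lymphoma), grown at 37 °C in RPMI 1640 with 10% FCS and 0.05 mM β-mercaptoethanol, were washed and held 1 h at room temperature in HBSS/10 mM Hepes with peptide. They were then activated with 2 mM MnCl₂ and added at 10⁶ cells/well to glass slides coated with mouse MAdCAM-1-Fc (10 μg/ml, FBS-blocked). Adhesion ran 30 min.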

For assay [2], the target named is T1, Integrin alpha-4/beta-7 (Mus musculus). Description: Inhibition of alpha4beta7 assessed as inhibition of Mn(2+)-activated adhesion of mouse TK-1 T cells to mouse MAdCAM-1 at 50 uM incubated for 1 hr by cell adhesion assay. Summed up: as §1
Assay [3] has the same target. Description: Inhibition of alpha4beta7 assessed as inhibition of Mn(2+)-activated adhesion of mouse TK-1 T cells to mouse MAdCAM-1 at <5 to 10 uM incubated for 1 hr by cell adhesion assay. Summed up:
as §1

The target is the same in assay [4]. Description: Inhibition of alpha4beta7 assessed as inhibition of Mn(2+)-activated adhesion of mouse TK-1 T cells to mouse MAdCAM-1 at 25 uM incubated for 1 hr by cell adhesion assay. The essentials:
as §1

This passage reports inhibition results from ChEMBL document CHEMBL2069235, “Synthesis and biological evaluation of tyrosine modified analogues of the α4β7 integrin inhibitor biotin-R₈ERY” (Bioorg Med Chem, 2012).

The source made the active and inactive calls. The calls are words filed in the database; no cut-off is given here. *1 amine or outer side, *2 acyl side, *3 side chain or, on linkers, in order; H or OH if unused. Where a SMILES comes first, the peptide text is derived from it. [ ]: non-standard residue; d: D form. The star is where a group is joined. X7 = O=C([C@H](Cc1ccc(-c2cccc([N+](=O)[O-])c2)cc1)N[*:1])[*:2]; Phe(4-(2-MeO-Ph)) = COc1ccccc1-c1ccc(C[C@H](N)C(=O)O)cc1; X3 = COc1cccc(OC)c1-c1ccc(C[C@H](N[*:1])C(=O)[*:2])cc1; X6 = COc1ccc(-c2ccc(C[C@H](N[*:1])C(=O)[*:2])cc2)cc1OC; X5 = N#Cc1ccc(-c2ccc(C[C@H](N[*:1])C(=O)[*:2])cc2)cc1; Bip(4'-Me) = Cc1ccc(-c2ccc(C[C@H](N)C(=O)O)cc2)cc1; X4 = O=C([C@H](Cc1ccc(C2=CCCCC2)cc1)N[*:1])[*:2]; Biotin = O=C1N[C@H]2[C@H](CS[C@H]2CCCCC(=O)*)N1; X1 = O=C([C@H](Cc1ccc(C2CCCCC2)cc1)N[*:1])[*:2]

`N=C(N)NCCC[C@H](NC(=O)[C@H](CCCNC(=N)N)NC(=O)[C@H](CC(=O)O)NC(=O)[C@H](Cc1ccc(O)cc1)NC(=O)[C@@H](CCCNC(=N)N)NC(=O)[C@@H](CCCNC(=N)N)NC(=O)[C@@H](CCCNC(=N)N)NC(=O)[C@@H](CCCNC(=N)N)NC(=O)[C@@H](CCCNC(=N)N)NC(=O)[C@@H](CCCNC(=N)N)NC(=O)[C@@H](CCCNC(=N)N)NC(=O)[C@@H](CCCNC(=N)N)NC(=O)[C@@H](CCCNC(=N)N)NC(=O)CCCC[C@@H]1SC[C@@H]2NC(=O)N[C@@H]21)C(=O)N[C@@H](CCC(=O)O)C(=O)N[C@@H](Cc1ccc(O)cc1)C(=O)O`: the inhibition in assay [1] is 71.3%; in assay [2] it was 66.4%.
Taken in the same sequence, the figures for `N=C(N)NCCC[C@H](NC(=O)CCCC[C@@H]1SC[C@@H]2NC(=O)N[C@@H]21)C(=O)N[C@@H](CCCNC(=N)N)C(=O)N[C@@H](CCCNC(=N)N)C(=O)N[C@@H](CCCNC(=N)N)C(=O)N[C@@H](CCCNC(=N)N)C(=O)N[C@@H](CCCNC(=N)N)C(=O)N[C@@H](CCCNC(=N)N)C(=O)N[C@@H](CCCNC(=N)N)C(=O)N[C@@H](CCC(=O)O)C(=O)N[C@@H](CCCNC(=N)N)C(=O)N[C@@H](Cc1ccc(O)cc1)C(=O)O` (Biotin-RRRRRRRRERY-OH) were 18.2% and 8.73%.
With `Cc1ccc(-c2ccc(C[C@H](NC(=O)[C@H](CCCNC(=N)N)NC(=O)[C@H](CCC(=O)O)NC(=O)[C@H](CCCNC(=N)N)NC(=O)[C@H](CCCNC(=N)N)NC(=O)[C@H](CCCNC(=N)N)NC(=O)[C@H](CCCNC(=N)N)NC(=O)[C@H](CCCNC(=N)N)NC(=O)[C@H](CCCNC(=N)N)NC(=O)[C@H](CCCNC(=N)N)NC(=O)[C@H](CCCNC(=N)N)NC(=O)CCCC[C@@H]3SC[C@@H]4NC(=O)N[C@@H]43)C(=O)O)cc2)cc1` (Biotin-RRRRRRRRER[Bip(4'-Me)]-OH), the inhibition worked out at 57.3% in assay [1] and 47.4% in assay [2].
Taken in the same sequence, the figures for `COc1ccccc1-c1ccc(C[C@H](NC(=O)[C@H](CCCNC(=N)N)NC(=O)[C@H](CCC(=O)O)NC(=O)[C@H](CCCNC(=N)N)NC(=O)[C@H](CCCNC(=N)N)NC(=O)[C@H](CCCNC(=N)N)NC(=O)[C@H](CCCNC(=N)N)NC(=O)[C@H](CCCNC(=N)N)NC(=O)[C@H](CCCNC(=N)N)NC(=O)[C@H](CCCNC(=N)N)NC(=O)[C@H](CCCNC(=N)N)NC(=O)CCCC[C@@H]2SC[C@@H]3NC(=O)N[C@@H]32)C(=O)O)cc1` (Biotin-RRRRRRRRER[Phe(4-(2-MeO-Ph))]-OH) were 47.1% and 48.1%.
`N=C(N)NCCC[C@H](NC(=O)CCCC[C@@H]1SC[C@@H]2NC(=O)N[C@@H]21)C(=O)N[C@@H](CCCNC(=N)N)C(=O)N[C@@H](CCCNC(=N)N)C(=O)N[C@@H](CCCNC(=N)N)C(=O)N[C@@H](CCCNC(=N)N)C(=O)N[C@@H](CCCNC(=N)N)C(=O)N[C@@H](CCCNC(=N)N)C(=O)N[C@@H](CCCNC(=N)N)C(=O)N[C@@H](CCC(=O)O)C(=O)N[C@@H](CCCNC(=N)N)C(=O)N[C@@H](Cc1ccc(C2CCCCC2)cc1)C(=O)O` (Biotin-RRRRRRRRER[X1]-OH): the inhibition entry in assay [3] is “inactive”. Also, the values for the inhibition in assay [1] and in assay [2] were 64.8% and 71.7%, respectively. Besides, the inhibition result in assay [4] is “Active”.
On to `COc1cccc(OC)c1-c1ccc(C[C@H](NC(=O)[C@H](CCCNC(=N)N)NC(=O)[C@H](CCC(=O)O)NC(=O)[C@H](CCCNC(=N)N)NC(=O)[C@H](CCCNC(=N)N)NC(=O)[C@H](CCCNC(=N)N)NC(=O)[C@H](CCCNC(=N)N)NC(=O)[C@H](CCCNC(=N)N)NC(=O)[C@H](CCCNC(=N)N)NC(=O)[C@H](CCCNC(=N)N)NC(=O)[C@H](CCCNC(=N)N)NC(=O)CCCC[C@@H]2SC[C@@H]3NC(=O)N[C@@H]32)C(=O)O)cc1` (Biotin-RRRRRRRRER[X3]-OH), for which the values for the inhibition in assay [1] and in assay [2] were 50.9% and 38.3%, respectively.
Take `N=C(N)NCCC[C@H](NC(=O)CCCC[C@@H]1SC[C@@H]2NC(=O)N[C@@H]21)C(=O)N[C@@H](CCCNC(=N)N)C(=O)N[C@@H](CCCNC(=N)N)C(=O)N[C@@H](CCCNC(=N)N)C(=O)N[C@@H](CCCNC(=N)N)C(=O)N[C@@H](CCCNC(=N)N)C(=O)N[C@@H](CCCNC(=N)N)C(=O)N[C@@H](CCCNC(=N)N)C(=O)N[C@@H](CCC(=O)O)C(=O)N[C@@H](CCCNC(=N)N)C(=O)N[C@@H](Cc1ccc(C2=CCCCC2)cc1)C(=O)O` (Biotin-RRRRRRRRER[X4]-OH): the inhibition was 59.1% in assay [1] and 49.7% in assay [2].
Taken in the same sequence, the figures for `N#Cc1ccc(-c2ccc(C[C@H](NC(=O)[C@H](CCCNC(=N)N)NC(=O)[C@H](CCC(=O)O)NC(=O)[C@H](CCCNC(=N)N)NC(=O)[C@H](CCCNC(=N)N)NC(=O)[C@H](CCCNC(=N)N)NC(=O)[C@H](CCCNC(=N)N)NC(=O)[C@H](CCCNC(=N)N)NC(=O)[C@H](CCCNC(=N)N)NC(=O)[C@H](CCCNC(=N)N)NC(=O)[C@H](CCCNC(=N)N)NC(=O)CCCC[C@@H]3SC[C@@H]4NC(=O)N[C@@H]43)C(=O)O)cc2)cc1` (Biotin-RRRRRRRRER[X5]-OH) were 57% and 45%.
Consider `COc1ccc(-c2ccc(C[C@H](NC(=O)[C@H](CCCNC(=N)N)NC(=O)[C@H](CCC(=O)O)NC(=O)[C@H](CCCNC(=N)N)NC(=O)[C@H](CCCNC(=N)N)NC(=O)[C@H](CCCNC(=N)N)NC(=O)[C@H](CCCNC(=N)N)NC(=O)[C@H](CCCNC(=N)N)NC(=O)[C@H](CCCNC(=N)N)NC(=O)[C@H](CCCNC(=N)N)NC(=O)[C@H](CCCNC(=N)N)NC(=O)CCCC[C@@H]3SC[C@@H]4NC(=O)N[C@@H]43)C(=O)O)cc2)cc1OC` (Biotin-RRRRRRRRER[X6]-OH), for which the inhibition in assay [1] turned out to be 50.1%; in assay [2], 37.9%.
With `N=C(N)NCCC[C@H](NC(=O)CCCC[C@@H]1SC[C@@H]2NC(=O)N[C@@H]21)C(=O)N[C@@H](CCCNC(=N)N)C(=O)N[C@@H](CCCNC(=N)N)C(=O)N[C@@H](CCCNC(=N)N)C(=O)N[C@@H](CCCNC(=N)N)C(=O)N[C@@H](CCCNC(=N)N)C(=O)N[C@@H](CCCNC(=N)N)C(=O)N[C@@H](CCCNC(=N)N)C(=O)N[C@@H](CCC(=O)O)C(=O)N[C@@H](CCCNC(=N)N)C(=O)N[C@@H](Cc1ccc(-c2cccc([N+](=O)[O-])c2)cc1)C(=O)O` (Biotin-RRRRRRRRER[X7]-OH), the inhibition in assay [1] turned out to be 60.3%; in assay [2], 50.5%.

Broadly, the inhibition is the share of the control response that was lost under treatment.
